A selection: hits, their analogues and other compounds. The true share with any hit is near 12%.
L major viab = Leishmania major promastigote growth inhibition; 200,000 tested, 9% active; AID 1063; inhibition, % at 10 µM; Leishmania major promastigotes, resazurin fluorescence viability;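 note: promastigotes grown with compound for 44 hours at 28 °C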
Rad51 HR inh = blocks human Rad51 in homologous recombination; hRad51 DNA strand exchange, fluorescence dequenching; inhibition, % at 10 µM; 200,000 tested, 0.085% active; AID 1385;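 active = inhibition above 40% at the single screening dose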;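 note: 0% = DMSO control wells and 100% = blanks with heterologous ssDNA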
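Test system: preformed human Rad51 ssDNA filaments; also added: Donor/quencher-labelled 47-bp dsDNA substrate; doses: 10 µM final, single point; times: 37 °C 15-min filament assembly, 30-min compound preincubation, 15-min exchange; detection: FRET fluorescence dequenching, excitation 485 nm, emission 520 nm; read-out basis: Fluorescence-based percent inhibition, control- and blank-normalised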
Arbovirus anti = antivirals against arbovirus infection | arbovirus infection cell-based antiviral screen | 200,000 tested, 0.37% active | AID 1251 | inhibition, % at 10 µM; in the data active = inhibition above about 30%
PKD1 kinase inh = inhibitors of human PKD1 kinase; Q15139; PKD1 kinase fluorescence polarization assay; inhibition, % (test concentration not listed); 200,000 tested, 0.056% active; AID 797
CHOP inh = blocks CHOP induction under ER stress | inhibition, % at 10 µM | CHO-K1 CHOP-promoter luciferase, tunicamycin-induced, 15-18 h | 220,000 tested, 3.8% active | AID 2732;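 active = compounds that reduced the stress-induced luciferase reporter signal by more than about 70% of percent inhibition, limit read from the data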;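 note: 0% = tunicamycin plus vehicle and 100% = wells without tunicamycin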
Wee1 stabilizer = human Wee1 degradation inhibition, primary screen. 220,000 tested, 1.2% active. P30291. reporter increase, % at 5 µM. HeLa Luc-Wee1K328M stability, luciferase luminescence; 100% = proteasome inhibitor MG132 effect;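 active = activation above the mean of all tested compounds plus 3 SD, set per screening run, cut at about 8.8% in these data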;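 note: cells exposed to compound for 20 h before luminescence read; 0% = DMSO alone and 100% = MG132 at 30 µM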
Target sequence (P30291 whole entry K328M): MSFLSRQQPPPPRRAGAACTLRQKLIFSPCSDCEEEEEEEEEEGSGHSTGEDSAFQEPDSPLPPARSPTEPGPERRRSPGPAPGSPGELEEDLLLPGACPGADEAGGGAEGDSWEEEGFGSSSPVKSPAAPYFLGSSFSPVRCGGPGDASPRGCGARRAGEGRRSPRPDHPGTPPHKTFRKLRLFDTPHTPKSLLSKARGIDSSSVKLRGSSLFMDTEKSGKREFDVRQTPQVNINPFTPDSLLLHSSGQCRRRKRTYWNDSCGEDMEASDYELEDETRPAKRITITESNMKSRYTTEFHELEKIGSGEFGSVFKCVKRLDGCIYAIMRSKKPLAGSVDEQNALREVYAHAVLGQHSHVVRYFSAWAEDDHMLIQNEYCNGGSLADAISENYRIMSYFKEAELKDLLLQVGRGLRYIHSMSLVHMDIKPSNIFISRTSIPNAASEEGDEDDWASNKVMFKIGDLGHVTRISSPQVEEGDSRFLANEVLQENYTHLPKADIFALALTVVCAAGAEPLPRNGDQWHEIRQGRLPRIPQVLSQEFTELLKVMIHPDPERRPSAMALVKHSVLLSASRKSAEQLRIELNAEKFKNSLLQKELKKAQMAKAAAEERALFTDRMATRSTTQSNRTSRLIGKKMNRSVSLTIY
Numbers without * were called inactive; x = not tested or not shown. Cut-off read from the data, not from the text of the source, unless noted: active = inhibition above about 50%; inactive = the rest.

SMILES	L major viab	Rad51 HR inh	Arbovirus anti	PKD1 kinase inh	CHOP inh	Wee1 stabilizer
CC(C)CCNC(=O)c1c(CSc2ccc(Cl)cc2)noc1C(=O)NCc1ccccc1	x	-2.3	x	x	x	x
Cc1ccc2nc(-c3ccc(NS(=O)(=O)c4ccccc4)cc3)sc2c1	47.0	x	11.3	-11.4	18.8	2.6
CC1CCN(S(=O)(=O)c2cccc(C(=O)Nc3ccccc3)c2)CC1	28.7	x	-9.4	1.8	0.7	0.8
O=C(Nc1cc(Cl)ccc1O)c1snnc1-c1ccccc1	8.9	-10.6	-25.4	-6.8	82.1*	-2.0
CCOC(=O)C1(Cc2cccc(OC)c2)CCCN(C(=O)CCc2cccnc2)C1 (stereo unspecified)	-2.4	3.3	4.8	-3.7	6.5	0.1
CCOC(=O)c1c(NC(=S)NCc2ccccc2)sc2c1CCN(C(=O)OCC)C2	x	-17.4	x	x	-16.6	6.8
COc1ccc(Nc2c([N+](=O)[O-])ccc3c2=NC2(CCCCC2)N=3)cc1	13.7	x	-16.7	-10.2	37.5	-0.6
CN1CCN(c2ccc(NC(=O)c3ccc(-c4ccc(Br)cc4)o3)cc2)CC1	99.2*	24.8	-28.8	0.2	-7.3	-0.5
N#CC(C#N)=C(Nc1ccc(F)cc1)SCc1cccc(Br)c1	30.6	23.2	-28.9	-1.4	71.5*	-0.9
Cc1ccc(OCCOCCN2CCN(C)CC2)c([N+](=O)[O-])c1	-5.7	6.7	-13.8	4.7	37.1	-1.1
O=C(c1cc2sccc2n1Cc1ccccc1)N1CCN(c2nc3ccccc3s2)CC1	12.2	-1.5	7.2	-2.8	71.0*	7.6
NC(=O)c1sc2nc(N3CCCCC3)c3c(c2c1N)CCCC3	2.5	-11.1	10.6	-4.2	92.5*	3.0
Cc1ccccc1OCC(=O)OCC(=O)NCC1CCCO1 (stereo unspecified)	-13.7	2.6	0.0	-0.9	-3.1	0.7
O=C(c1ccccc1)c1c[nH]c(C(=O)NNc2ccccc2)c1	89.2*	3.2	-29.9	-7.1	12.6	-2.3
CCOC(=O)/C(N=Nc1ccc2c(c1)OCO2)=C(\C)O	2.5	-5.6	-14.1	-1.8	-25.1	-0.4
O=C(CSc1nc2c(sc3ccccc32)c(=O)n1CCCN1CCCC1)NCc1ccco1	94.7*	-31.4	-20.1	-4.6	8.7	-0.5
Cc1ccc(SCC(=O)Nc2ccc(N3CCN(c4ccccc4)CC3)c(F)c2)cc1	-7.4	-7.0	-8.2	-1.4	25.3	1.4
CCOc1cc(CNC2CCCC2)cc(Cl)c1OCc1ccccc1	96.9*	1.2	-37.1	0.0	66.9	-1.2
Cc1ccc(N2NC(C)(c3cccs3)NC2=S)cc1 (stereo unspecified)	88.5*	x	-32.7	-5.2	-10.2	1.5
O=C(CCc1ccccc1)N/N=C/c1cc(Br)ccc1O	98.2*	-4.5	-10.6	-1.5	75.8*	-0.4
CC(Nc1ccc(Br)cc1)C(=O)N/N=C/c1ccccc1OCc1ccccc1 (stereo unspecified)	4.3	4.7	1.3	-2.5	91.6*	-1.1
CCOc1ccc(-n2c(SCC(=O)Nc3cc(OC)c([N+](=O)[O-])cc3C)nc3ccccc32)cc1	97.7*	4.9	53.9*	-13.4	6.1	2.3
COc1ccc2nc(N3C(=O)CNC3=S)sc2c1	x	-6.8	x	x	-51.4	-1.7
CCOC(=O)C1(CC2CCCCO2)CCN(Cc2c(C)cc(C)cc2-n2cccn2)CC1 (stereo unspecified)	39.0	23.2	4.2	3.0	19.7	-2.1
CC(=O)C[C@H]1c2ccccc2S(=O)(=O)N1c1ccccc1	x	-3.9	x	x	x	x
SMILES	L major viab	Rad51 HR inh	Arbovirus anti	PKD1 kinase inh	CHOP inh	Wee1 stabilizer
CCOc1ccc(-n2c(SCc3ccc([N+](=O)[O-])cc3)nnc2-c2ccc(OC)cc2)cc1	36.6	0.6	3.0	-8.6	11.3	-1.9
Cc1cc(C)cc(OCC(=O)Nc2ccc3c(c2)C(=O)c2ccccc2C3=O)c1	-5.6	x	-39.6	-1.5	-5.0	0.2
Nc1cc(-c2ccc(Br)cc2)nn1S(=O)(=O)c1cccc2nsnc12	13.9	x	0.9	-1.3	86.1*	1.5
CN1CCN(Cc2cccc(Oc3ccccc3)c2)CC1	99.6*	5.6	-21.3	-7.1	29.7	1.4
Cc1ccc(CN=c2c([N+](=O)[O-])nn(-c3ccc4c(c3)OCCO4)n2O)cc1	98.0*	10.5	-9.0	-0.7	24.3	4.2
CN(Cc1ccc(F)cc1)C(=O)c1ccc2c(c1)NC(=O)CS2	-8.3	6.1	-1.1	-1.9	4.9	-1.1
COc1ccc(-c2cc(C(=O)OC3CCOC3=O)c3ccccc3n2)cc1 (stereo unspecified)	-1.8	-1.9	-0.6	1.0	-4.7	-2.3
COC(=O)Cc1[nH]n(-c2nc3ccccc3s2)c(=O)c1C(C)=Nc1ccc(Cl)cc1	x	x	x	x	83.0*	-4.2
O=C(Cc1nnc(NC(=O)Nc2ccccc2F)s1)NCc1ccccc1	x	19.6	x	x	7.8	2.7
CN(Cc1ccccc1)C(=O)COC(=O)CCNC(=O)c1ccccc1Cl	-5.7	5.9	1.5	-2.2	-12.3	1.4
O=C(N/N=C/c1ccc(-c2cccc([N+](=O)[O-])c2)o1)c1ccccc1O	93.1*	-6.1	-8.9	-3.1	36.7	5.2
C=CC(=O)NC(C)(C)CCN1CCOCC1	-3.8	5.2	-1.8	-4.0	0.8	6.8
Cc1ccc2[nH]c3c(N4CCCCCC4)ncnc3c2c1	60.0*	x	-6.3	-6.7	66.9	-1.4
NS(=O)(=O)c1ccc(Nc2nc(-c3ccc(F)cc3)cs2)cc1	23.1	8.1	-18.1	-2.3	23.3	-1.2
CC(C)N(CCNS(=O)(=O)c1ccc(Cl)cc1)C(C)C	56.7*	1.0	-0.4	5.7	4.5	-0.3
Cc1ccc(-c2cc(C(F)F)n3ncc(C(=O)N4CCN(c5cccc(C)c5C)CC4)c3n2)cc1	57.5*	9.8	3.0	-2.9	45.1	7.6
COC(=O)c1sccc1N/N=C/c1cccc(OC)c1O	-7.5	2.9	15.5	7.9	83.0*	-1.1
NC(=O)N/N=C/c1ccc(OCc2cccc(Cl)c2)cc1	-5.3	17.9	-13.3	6.0	28.5	-2.6
CN1CCN(S(=O)(=O)c2cccc(C(=O)Nc3nc(-c4ccccc4)cs3)c2)CC1	45.0	x	17.7	-8.8	42.5	4.3
Cc1cccc2cc(CN(Cc3cccnc3)C(=O)c3ccncc3)c(=O)[nH]c12	-6.8	-0.4	6.3	-9.0	6.5	8.8
O=c1c2c3c(sc2n2cnnc2n1Cc1ccccc1)CN(Cc1ccccc1)CC3	100.2*	-9.0	x	-2.7	x	6.0
O=C(CCCSc1ccccc1)Nc1nc(-c2ccccn2)cs1	100.3*	0.9	-25.9	-0.5	-43.7	-0.1
CC1=C/C(=N\NC(=S)Nc2cccnc2)CC(C)(C)C1	99.4*	-8.9	3.8	1.1	-97.2	-0.5
Cc1ccc(Oc2ncccc2N)c2c1CCC2	x	-19.5	x	x	15.3	-0.7
CCN1CCN(c2cc(-c3ccccc3)nc3cc(-c4cccc(F)c4)nn23)CC1	68.2*	-5.8	-36.4	-5.0	65.4	2.9
Cc1c2c(nc3ccccc13)CCC(C(C)(C)C)C2 (stereo unspecified)	48.9	-30.0	-9.2	-1.4	71.9*	-1.8

Screening results from PubChem.
